{
  "source": "ChEMBL document CHEMBL1671864",
  "about": "“First assessment in humans of the safety, tolerability, pharmacokinetics, and ex vivo pharmacodynamic antimalarial activity of the new artemisinin derivative artemisone” (Antimicrob Agents Chemother, 2008)",
  "key": {"[1]": {"test": "Apparent volume of distribution with respect to the bioavailability in healthy human at 80 mg, po administered as four 20 mg immediate release tablets daily for 3 days during 10 hrs overnight fasting state measured after 1 day", "format": "ADME, organism-based", "details": "in vivo, read-out: Vc/F", "method_in_brief": "(§1)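 Healthy Caucasian males took 40 mg (2×20-mg IR tablets) or 80 mg (4 tablets) orally daily for 3 days after a 10-h fast. Plasma parent drug was measured by LC/MS-MS from predose to 14 h after the first and third doses. Noncompartmental analysis: AUC by log-linear trapezoid extrapolated via kel, CL/F = dose/AUC, V/F = CL/F÷kel, geometric means.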"}, "[2]": {"test": "Half life in healthy human plasma at 30 mg, po administered as single ascending doses as solution during 10 hrs overnight fasting state", "format": "ADME, organism-based", "method_in_brief": "(§2)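 Healthy Caucasian male volunteers, single oral dose with 240 ml water after a 10-h overnight fast. Heparinised venous blood was drawn predose and at 0.25–14 h. Plasma was stored frozen. Parent drug and metabolites M1–M3 were measured by LC/MS-MS (MRM, deuterated internal standard). Noncompartmental analysis gave Cmax observed, t1/2 = 0.693/kel (terminal regression) and MRT = AUMC/AUC. Values are geometric means.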"}, "[3]": {"test": "Tmax in healthy human plasma at 30 mg, po administered as single ascending doses as solution during 10 hrs overnight fasting state", "format": "ADME, organism-based", "method_in_brief": "(§3)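 Healthy Caucasian male volunteers, randomized within each dose group against placebo, given a single oral solution with 240 ml water after a 10-h overnight fast. Plasma sampled predose and at 0.25–14 h, quantified by LC/MS-MS (MRM, deuterated internal standard). Tmax read directly from individual noncompartmental concentration–time data.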"}, "[4]": {"test": "Apparent oral clearance in healthy human at 20 mg, po administered as single ascending doses as solution during 10 hrs overnight fasting state", "format": "ADME, organism-based", "details": "in vivo", "method_in_brief": "(§4)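 Single ascending oral doses in healthy Caucasian men, given fasted (10-h overnight) with 240 ml water: 10, 20, 30 or 40 mg as oral solution, or 80 mg as IR tablets. Parent plasma levels by LC/MS-MS over 0.25–14 h. Noncompartmental analysis: kel by terminal-phase least-squares regression, AUC extrapolated to infinity, CL/F = dose/AUC, V/F = CL/F÷kel.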"}, "[5]": {"test": "Cmax in healthy human plasma at 30 mg, po administered as single ascending doses as solution during 10 hrs overnight fasting state", "format": "ADME, organism-based", "set-up": "dose 30 mg, route oral", "method_in_brief": "as §2"}, "[6]": {"test": "Apparent volume of distribution with respect to the bioavailability in healthy human at 80 mg, po administered as four 20 mg immediate release tablets daily for 3 days during 10 hrs overnight fasting state measured after 3 day", "format": "ADME, organism-based", "details": "in vivo, read-out: Vc/F", "method_in_brief": "as §1"}, "[7]": {"test": "Mean residence time in healthy human at 40 mg, po administered as two 20 mg immediate release tablets daily for 3 days during 10 hrs overnight fasting state measured after 3 day", "format": "ADME, organism-based", "details": "in vivo", "method_in_brief": "(§5)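 Healthy Caucasian males took tablets once daily for 3 days with 240 ml water after a 10-h fast. Heparinised blood was drawn predose and at 0.25–14 h after the first and last doses. Plasma parent drug and metabolites M1–M3 were measured by LC/MS-MS (MRM, deuterated internal standard). Noncompartmental analysis gave Cmax observed, t1/2 = 0.693/kel and MRT = AUMC/AUC. Values are geometric means.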"}, "[8]": {"test": "Apparent oral clearance in healthy human at 30 mg, po administered as single ascending doses as solution during 10 hrs overnight fasting state", "format": "ADME, organism-based", "details": "in vivo", "method_in_brief": "as §4"}, "Homo sapiens [9]": {"tested_on": "Homo sapiens", "test": "Toxicity in healthy human assessed as occurrence of adverse event at 80 mg, po administered daily for 3 days as four 20-mg immediate-release tablets during 10 hrs overnight fasting state", "format": "organism-based", "details": "in vivo", "method_in_brief": "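3-day daily oral tablet dosing in healthy Caucasian men (8 active, 4 placebo per dose). Adverse events were collected by open questioning and spontaneous report. Severity was graded mild (daily activities unaffected), moderate (some interference) or severe (activities not completed).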"}, "Homo sapiens [10]": {"tested_on": "Homo sapiens", "test": "Toxicity in healthy human assessed as decrease in alanine aminotransferase level at 80 mg, po administered daily for 3 days as four 20-mg immediate-release tablets during 10 hrs overnight fasting state measured after 2 days last post treatment", "format": "organism-based", "details": "in vivo, 48 h"}, "[11]": {"test": "Apparent volume of distribution with respect to the bioavailability in healthy human at 40 mg, po administered as two 20 mg immediate release tablets daily for 3 days during 10 hrs overnight fasting state measured after 3 day", "format": "ADME, organism-based", "details": "in vivo, read-out: Vc/F", "method_in_brief": "as §1"}, "[12]": {"test": "Mean residence time in healthy human at 40 mg, po administered as two 20 mg immediate release tablets daily for 3 days during 10 hrs overnight fasting state measured after 1 day", "format": "ADME, organism-based", "details": "in vivo", "method_in_brief": "as §5"}, "Homo sapiens [13]": {"tested_on": "Homo sapiens", "test": "Toxicity in healthy human assessed as increase in glutamate dehydrogenase level at 80 mg, po administered daily for 3 days as four 20-mg immediate-release tablets during 10 hrs overnight fasting state measured after 24 hrs last post treatment", "format": "organism-based", "details": "in vivo"}, "Plasmodium falciparum": {"tested_on": "Plasmodium falciparum", "test": "Antimalarial activity against Plasmodium falciparum TM90-C2A in human plasma assessed as inhibition of hypoxanthine uptake by intraerythrocytic malaria parasites by hypoxanthine incorporation assay", "format": "functional, organism-based", "method_in_brief": "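K1 or TM90-C2A parasites were sorbitol-synchronized and cultured in RPMI 1640. Drug was diluted in drug-free human serum (0.04–40 ng/ml) or subject plasma was diluted twofold (8–8,192). Parasites were added at 2% hematocrit, 1% parasitemia (>95% rings), and [3H]hypoxanthine uptake was measured over 48 h. IC50 or ID50 came from concentration or dilution-response curves. Equivalent concentration = ID50 × IC50.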"}, "[14]": {"test": "Cmax in healthy human plasma at 40 mg, po administered as single ascending doses as solution during 10 hrs overnight fasting state", "format": "ADME, organism-based", "set-up": "dose 40 mg, route oral", "method_in_brief": "as §2"}, "[15]": {"test": "AUC in healthy human plasma at 40 mg, po administered as single ascending doses as solution during 10 hrs overnight fasting state", "format": "ADME, organism-based", "set-up": "time < 10 hr, dose 40 mg, route oral", "method_in_brief": "as §4"}, "[16]": {"test": "Cmax in healthy human plasma at 40 mg, po administered as two 20 mg immediate release tablets daily for 3 days during 10 hrs overnight fasting state measured after 1 day", "format": "ADME, organism-based", "set-up": "dose 40 mg, route oral", "method_in_brief": "as §5"}, "Homo sapiens [17]": {"tested_on": "Homo sapiens", "test": "Toxicity in healthy human assessed as occurrence of clinically relevant changes in vital signs at 80 mg, po administered daily for 3 days as four 20-mg immediate-release tablets during 10 hrs overnight fasting state", "format": "organism-based", "details": "in vivo", "method_in_brief": "(§6)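 Healthy Caucasian men received single ascending doses (10–40 mg solution, 80 mg tablets) or 3-day daily tablet courses, all fasting, with randomized placebo controls. Supine blood pressure, heart rate and resting 12-lead ECG were recorded before and after dosing.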"}, "[18]": {"test": "Apparent oral clearance in healthy human at 40 mg, po administered as single ascending doses as solution during 10 hrs overnight fasting state", "format": "ADME, organism-based", "details": "in vivo", "method_in_brief": "as §4"}, "[19]": {"test": "Tmax in healthy human plasma at 40 mg, po administered as single ascending doses as solution during 10 hrs overnight fasting state", "format": "ADME, organism-based", "method_in_brief": "as §3"}, "[20]": {"test": "AUC in healthy human plasma at 80 mg, po administered as four 20 mg immediate release tablets daily for 3 days during 10 hrs overnight fasting state measured after 1 day", "format": "ADME, organism-based", "set-up": "dose 80 mg, time < 10 hr, route oral", "method_in_brief": "as §1"}, "[21]": {"test": "Apparent oral clearance in healthy human at 10 mg, po administered as single ascending doses as solution during 10 hrs overnight fasting state", "format": "ADME, organism-based", "details": "in vivo", "method_in_brief": "as §4"}, "Homo sapiens [22]": {"tested_on": "Homo sapiens", "test": "Toxicity in healthy human assessed as occurrence of changes in electrocardiogram parameters at 10 to 80 mg, po administered as single ascending doses during 10 hrs overnight fasting state", "format": "organism-based", "details": "in vivo", "method_in_brief": "as §6"}, "[23]": {"test": "Cmax in healthy human plasma at 80 mg, po administered as four 20 mg immediate release tablets daily for 3 days during 10 hrs overnight fasting state measured after 3 day", "format": "ADME, organism-based", "set-up": "dose 80 mg, route oral", "method_in_brief": "as §5"}, "[24]": {"test": "AUC in healthy human plasma at 80 mg, po administered as four 20 mg immediate release tablets daily for 3 days during 10 hrs overnight fasting state measured after 3 day", "format": "ADME, organism-based", "set-up": "time < 10 hr, dose 80 mg, route oral", "method_in_brief": "as §1"}},
  "data": [
    {"smiles": "C[C@H]1[C@H](N2CCS(=O)(=O)CC2)O[C@@H]2O[C@@]3(C)CC[C@H]4[C@H](C)CC[C@@H]1[C@@]24OO3", "note": "[ARTEMIFONE]", "values": [
      {"measurement": "Vd/F", "setting": "[1]", "value": 13, "unit": "L/kg"},
      {"measurement": "half-life", "setting": "[2]", "value": 3.14, "unit": "h"},
      {"measurement": "Tmax", "setting": "[3]", "value": 0.5, "unit": "h"},
      {"measurement": "CL/F", "setting": "[4]", "value": 5080, "unit": "mL/min"},
      {"measurement": "Cmax", "setting": "[5]", "value": 50.5, "unit": "ng/mL"},
      {"measurement": "Vd/F", "setting": "[6]", "value": 13.7, "unit": "L/kg"},
      {"measurement": "MRT", "setting": "[7]", "value": 3.74, "unit": "h"},
      {"measurement": "CL/F", "setting": "[8]", "value": 6960, "unit": "mL/min"},
      {"measurement": "Activity", "setting": "Homo sapiens [9]", "value": "Non-toxic"},
      {"measurement": "Activity", "setting": "Homo sapiens [10]", "value": "Non-toxic"},
      {"measurement": "Vd/F", "setting": "[11]", "value": 16.1, "unit": "L/kg"},
      {"measurement": "MRT", "setting": "[12]", "value": 2.91, "unit": "h"},
      {"measurement": "Activity", "setting": "Homo sapiens [13]", "value": "Non-toxic"},
      {"measurement": "IC50", "setting": "Plasmodium falciparum", "value": 0.64, "unit": "ng/mL"},
      {"measurement": "Cmax", "setting": "[14]", "value": 83, "unit": "ng/mL"},
      {"measurement": "AUC at 10 h", "setting": "[15]", "value": 118, "unit": "ng·h/mL"},
      {"measurement": "Cmax", "setting": "[16]", "value": 96.4, "unit": "ng/mL"},
      {"measurement": "Activity", "setting": "Homo sapiens [17]", "value": "Non-toxic"},
      {"measurement": "CL/F", "setting": "[18]", "value": 5640, "unit": "mL/min"},
      {"measurement": "Tmax", "setting": "[19]", "value": 0.625, "unit": "h"},
      {"measurement": "AUC at 10 h", "setting": "[20]", "value": 343, "unit": "ng·h/mL"},
      {"measurement": "CL/F", "setting": "[21]", "value": 5640, "unit": "mL/min"},
      {"measurement": "Activity", "setting": "Homo sapiens [22]", "value": "Non-toxic"},
      {"measurement": "Cmax", "setting": "[23]", "value": 130, "unit": "ng/mL"},
      {"measurement": "AUC at 10 h", "setting": "[24]", "value": 337, "unit": "ng·h/mL"}
    ]}
  ]
}
